Compound activity: PubChem, Broad Institute
T cruzi growth-1: blocks T. cruzi growth in NIH3T3 culture; T. cruzi beta-gal in NIH3T3, GalScreen luminescence, 90 h; hit rate 5.9% among 77,000; AID 624255; inhibition, % at 8.34 µM;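 active means mean inhibition above about 93%, with at least 55% of replicates each passing it, limit read from the data, passing the limit was not always enough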
IDH1 R132H inh: blocks human IDH1 R132H reductase activity | inhibition, % at 10 µM | AID 624101 | hit rate 0.18% among 70,000 | O75874 | diaphorase/resazurin fluorescence, 60 min; in the data active means inhibition above about 34%
GASC1 inh: inhibitors of human demethylase GASC-1 KDM4C. Q9H3R0. GST-KDM4C 2-372, H3K9me3 peptide, LANCE TR-FRET. inhibition, % at 12.5 µM. hit rate 0.15% among 96,000;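 active means mean replicate inhibition above about 25%, with at least 55% of replicates also reaching it, limit read from the data, passing the limit was not always enough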
Target sequence (Q9H3R0 2-372 limits assumed): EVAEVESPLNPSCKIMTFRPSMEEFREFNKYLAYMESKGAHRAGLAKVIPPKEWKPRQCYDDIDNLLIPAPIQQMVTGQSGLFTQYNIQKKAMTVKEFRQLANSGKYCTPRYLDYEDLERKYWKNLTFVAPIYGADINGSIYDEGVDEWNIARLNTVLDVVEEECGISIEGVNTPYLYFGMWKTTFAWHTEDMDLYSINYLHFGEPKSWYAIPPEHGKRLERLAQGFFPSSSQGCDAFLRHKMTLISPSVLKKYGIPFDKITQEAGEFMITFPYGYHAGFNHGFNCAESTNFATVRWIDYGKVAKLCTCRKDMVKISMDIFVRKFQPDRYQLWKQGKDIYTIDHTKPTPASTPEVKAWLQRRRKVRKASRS
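Material: GST-tagged GASC-1 (JMJD2C) catalytic fragment, aa 2-372 / Quantity: enzyme final amount 10 nM / Medium: HEPES buffer, pH 7.5, plus ascorbate / Doses: one test concentration per compound / Incubation: 30 min reaction, 60 min detection, RT / Measured by: LANCE TR-FRET / Read-out: inhibition from TR-FRET ratio decrease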
T cruzi growth-2: Trypanosoma cruzi proliferation inhibition. inhibition, % at 8.35 µM. shares compounds with T cruzi growth-1. T. cruzi beta-gal in NIH3T3, GalScreen luminescence, 90 h. hit rate 72% among 5,600. AID 651739;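 active means mean replicate inhibition above about 95% and at least 55% of replicates individually reaching it, limit read from the data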
T cruzi growth-3: Trypanosoma cruzi proliferation inhibition | shares compounds with T cruzi growth-1 | T. cruzi beta-gal in NIH3T3, GalScreen luminescence, 90 h | inhibition, % at 2.09 µM | hit rate 21% among 5,600 | AID 651740;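 active means mean inhibition above about 95%, with at least 55% of replicates also reaching it, limit read from the data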
3T3 cytotox: cytotoxicity in mouse NIH/3T3 fibroblasts. shares compounds with T cruzi growth-1. NIH/3T3 viability, CellTiter-Glo ATP luminescence, 90 h. cytotoxicity (signal decrease), % at 8.35 µM. hit rate 14% among 5,600. AID 651742;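 active means mean signal decrease across replicates above about 35% based on untreated-well scatter, with enough replicates individually passing, limit read from the data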
3T3 cytotox 2: cytotoxicity in mouse NIH/3T3 fibroblasts | shares compounds with T cruzi growth-1 | NIH/3T3 viability, CellTiter-Glo ATP luminescence, 90 h | inhibition, % at 24.9 µM | hit rate 56% among 5,600 | AID 651744;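 active means mean loss of cell viability signal at or above a set limit, and enough replicates individually reaching it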
Of the large screens only hits and unclear results are named; the others gave an inactive call (follow-up assays come after a bar, where shown). Many of the other results were omitted from the sample, so hits are more common in it than they were.

CCc1ccc(NC2=NCCS2)cc1	none (no result: T cruzi growth-1, GASC1 inh)
COc1cccc(-c2ccc([C@@H]3[C@H]4CN(C(=O)Cc5ccncc5)CCCCN4[C@H]3CO)cc2)c1	T cruzi growth-1 114 (no result: IDH1 R132H inh) | T cruzi growth-2 inactive | T cruzi growth-3 inactive | 3T3 cytotox inactive | 3T3 cytotox 2 inactive
C=CC1C[N+]2([O-])CCC1CC2C(O)c1ccnc2ccccc12 (configuration not stated)	none (no result: T cruzi growth-1, GASC1 inh)
COc1ccc(-c2ccc([C@@H]3[C@H]4CN(C(=O)Cc5ccccc5)CCCCN4[C@H]3CO)cc2)cc1	none (no result: IDH1 R132H inh)
COc1ccc(-c2ccc([C@H]3[C@H]4CN(C(=O)Cc5ccccc5)CCCCN4[C@H]3CO)cc2)cc1	none (no result: IDH1 R132H inh)
COc1ccc(C#Cc2ccc([C@H]3[C@H]4CN(C(=O)Cc5ccncc5)CCCCN4[C@H]3CO)cc2)cc1	T cruzi growth-1 107 (no result: IDH1 R132H inh) | T cruzi growth-2 98 | T cruzi growth-3 inactive | 3T3 cytotox 77 | 3T3 cytotox 2 98
O=C(c1ccco1)c1cn(CCCOc2ccccc2)c2ccccc12	none (no result: T cruzi growth-1, GASC1 inh)
COc1ccc2c3c1O[C@H]1[C@@H](O)C=C[C@H]4C(C2)N(C)CCC341 (some centres not stated)	none (no result: T cruzi growth-1, GASC1 inh)
[N-]=[N+]=Nc1cccc(C(=O)O)c1	none (no result: T cruzi growth-1, GASC1 inh)
COc1ccccc1OCCCn1cc(C(=O)c2ccccc2)c2ccccc21	none (no result: T cruzi growth-1, GASC1 inh)
COc1ccc(C#Cc2ccc([C@@H]3[C@@H](CO)N4CCCCN(C(=O)Cc5ccncc5)C[C@@H]34)cc2)cc1	T cruzi growth-1 117 (no result: IDH1 R132H inh) | T cruzi growth-2 104 | T cruzi growth-3 inactive | 3T3 cytotox inactive | 3T3 cytotox 2 102
C[C@]12CC[C@@H](O)C[C@@H]1CC[C@@H]1[C@@H]2CC[C@]2(C)[C@@H](C(=O)CO)CC[C@@H]12	none (no result: T cruzi growth-1, GASC1 inh)
CCCCn1c(=O)c(C(=O)NCc2ccccn2)c(O)c2ccccc21	none (no result: T cruzi growth-1, GASC1 inh)
C=C1[C@@]23C(=O)O[C@H](C)[C@]24O[C@@]2(C(=C)[C@]5(C=CC(=O)OC5(C)C)CC[C@]32C)[C@H](O)[C@@]1(C)OC4=O	none (no result: T cruzi growth-1, GASC1 inh)
COc1ccc(-c2ccc([C@@H]3[C@@H](CO)N4CCCCN(C(=O)Cc5ccccc5)C[C@@H]34)cc2)cc1	none (no result: IDH1 R132H inh)
CN(CC(=O)Nc1ccc(Cl)cc1C(=O)c1ccccc1)S(=O)(=O)c1ccc(Cl)cc1	none (no result: T cruzi growth-1, GASC1 inh)
COc1ccc(C#Cc2ccc([C@H]3[C@@H](CO)N4CCCCN(C(=O)Cc5ccncc5)C[C@@H]34)cc2)cc1	T cruzi growth-1 108 (no result: IDH1 R132H inh) | T cruzi growth-2 105 | T cruzi growth-3 inactive | 3T3 cytotox 41 | 3T3 cytotox 2 64
O=C(Cc1ccncc1)N1CCCCN2[C@H](C1)[C@H](c1ccc(C#Cc3ccccc3F)cc1)[C@@H]2CO	none (no result: IDH1 R132H inh)
